Assay outcomes deposited in PubChem BioAssay by several laboratories.
Only a selection was taken, and hits are over-represented in it overall.
NLRP3 yeast inh – inhibitors of NALP3 inflammasome in yeast; Yeast reconstituted NLRP3/ASC/caspase-1, beta-gal luminescence, 24 h; inhibition, % at 10 µM; actives 0.39% (n = 330,000);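 active = inhibition of 50% or more; inactive = inhibition below 50%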;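 note: plate controls were induced DMSO wells for no effect and uninduced yeast grown without galactose for full effect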
L major viab – reduces viability of Leishmania major promastigotes; resazurin fluorescence viability; inhibition, % at 10 µM; actives 9% (n = 200,000); in the data active = inhibition above about 50%;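 note: promastigotes grown with compound for 44 hours at 28 °C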
T cruzi inh – blocks replication of Trypanosoma cruzi; actives 1.4% (n = 300,000); T. cruzi beta-gal in NIH3T3, luminescence, 90 h; inhibition, % (concentration not given with the values);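 active = mean inhibition across valid replicates above about 55%, limit read from the data; inconclusive = mean below that limit but half or more replicates reach it; inactive = mean below it, under half of replicates reach it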;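 note: signal also drops with host cell toxicity which is not excluded here; 0% = plate median of DMSO wells and 100% = zero luminescence signal; higher percent means less beta-gal luminescence so fewer parasites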
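System: Mouse NIH/3T3 fibroblasts infected with β-gal-expressing T. cruzi Tulahuen C4 | Quantity: NIH/3T3 cells, 5,000 per well | Reagent: 5000 reporter trypomastigotes per well | Dosing: Compound pinned at 50 nL/well, DMSO | Schedule: 3 h host attachment, then at least 90 h co-culture | Detection: GalScreen luminescence, 60 min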
NALP1 yeast inh – NALP1 inhibition | S. cerevisiae NALP1/ASC/caspase-1 growth, X-gal OD620, 72 h | inhibition, % at 10 µM | actives 0.61% (n = 280,000) | AID 2071; in the data active = inhibition mostly above about 24%, no sharp cut-off; inactive = mostly below about 32%
Calb FLC – affects C. albicans growth with fluconazole; actives 0.57% (n = 300,000); AID 1979; growth inhibition, % (test concentration not listed); C. albicans CaCi-2 + fluconazole, Alamar Blue growth, 48 h;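 active = growth inhibition above about 58% in most replicates, limit read from the data, passing the limit was not always enough; inconclusive = exactly half the replicates above a set limit; inactive = most replicates below a set limit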;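 note: all wells also contain fluconazole at 8 µg/ml as a sub-toxic cotreatment; 0% = median of DMSO wells and 100% = median of geldanamycin control wells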
PolyA inhibitor – inhibitors of polyadenylation in S. cerevisiae | S. cerevisiae SKY197-pL101 polyadenylation reporter, beta-gal luminescence; efflux-impaired pdr1/pdr3 knockout yeast; score 100 = 6 SD above DMSO | AID 1875 | activity score, % at 12 µM | actives 0.02% (n = 300,000);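 active = lowest replicate activity score at least 50, where 100 means six control SD above control mean; inconclusive = lowest score under 50 but half or more replicates reach 50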;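 note: yeast exposed to compound for 9 h at 30 °C; higher score means more reporter readthrough which indicates perturbed polyadenylation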
Active calls of the source: *.

For CC/C(=N\NC(=O)c1nnn(-c2nonc2N)c1-c1cccc(OC)c1)c1ccc(C)cc1 the results were NLRP3 yeast inh 12.2, T cruzi inh -8.0, NALP1 yeast inh 0.1, Calb FLC -2.8 and PolyA inhibitor -5.9.
Screening O=C1/C(=C/c2ccccn2)COc2ccccc21 returned NLRP3 yeast inh -1.0, L major viab 100.4*, T cruzi inh -8.8, NALP1 yeast inh 16.9, Calb FLC 3.1 and PolyA inhibitor -9.2.
Cc1cccc(C2CC(c3ccc(Br)cc3)Nc3nc(N)nn32)c1 (configuration not stated) was read as NLRP3 yeast inh -2.2, L major viab 72.9*, T cruzi inh 27.0, NALP1 yeast inh -15.0, Calb FLC 11.7 and PolyA inhibitor 16.0.
Screening c1ccc(CN(Cc2ccco2)C(c2ccncc2)c2nnnn2C2CCCC2)cc1 (configuration not stated) returned NLRP3 yeast inh 7.4, L major viab 95.2*, T cruzi inh -3.9, NALP1 yeast inh 34.1, Calb FLC 5.9 and PolyA inhibitor -27.6.
`COc1cc(OC)cc(C(=O)N[C@H](C(=O)Nc2c(C)n(C)n(-c3ccccc3)c2=O)C(C)C)c1` gave NLRP3 yeast inh -4.4.
`Cc1c(C)n(Cc2ccccc2)c2ccc(C(=O)OCCCN(C)C)cc12` gave NLRP3 yeast inh 20.9, L major viab 100.3*, T cruzi inh 60.5*, NALP1 yeast inh 6.3, Calb FLC -0.5 and PolyA inhibitor -3.2.
For OC(COc1ccc(OCC(O)CN2CCCCC2)cc1)CN1CCCCC1 (configuration not stated) the results were NLRP3 yeast inh 12.5, T cruzi inh 4.7, NALP1 yeast inh 23.5, Calb FLC -4.6 and PolyA inhibitor inconclusive.
`COc1ccc(C2=NN(C(=O)c3ccncc3)C(c3ccccc3O)C2)cc1` (configuration not stated) gave NLRP3 yeast inh 9.6, T cruzi inh 9.2, NALP1 yeast inh 16.2, Calb FLC 10.3 and PolyA inhibitor 7.6.
`O=C(Nc1ccc(Oc2nnc(-c3ccccc3)c3ccccc23)cc1)c1ccccc1` gave NLRP3 yeast inh 15.9, L major viab 77.0*, T cruzi inh 31.1, NALP1 yeast inh 10.8, Calb FLC -9.2 and PolyA inhibitor -20.0.
`Cn1c(Sc2ccc(Br)cc2)c(C=O)c2ccccc21` gave NLRP3 yeast inh 12.3, L major viab 56.9*, T cruzi inh 3.5, NALP1 yeast inh 3.6, Calb FLC 0.3 and PolyA inhibitor 11.5.
Screening Cc1nn(-c2ccccc2)c(Cl)c1/C=C1\C(=O)N(C)C(=S)N1C returned NLRP3 yeast inh 12.9, L major viab -1.5, T cruzi inh 13.7, NALP1 yeast inh 23.2, Calb FLC 6.0 and PolyA inhibitor -18.8.
Screening CCN1CCN(c2ncnc3c2sc(=S)n3-c2ccccc2)CC1 returned NLRP3 yeast inh 20.9, L major viab 51.6*, T cruzi inh 28.0, NALP1 yeast inh 44.4*, Calb FLC 8.2 and PolyA inhibitor -7.7.
Screening O=[N+]([O-])c1cc(C(F)(F)F)cc([N+](=O)[O-])c1NCCNC(=S)Nc1ccc(Cl)c(Cl)c1 returned NLRP3 yeast inh 18.9, T cruzi inh 50.8, NALP1 yeast inh 12.7, Calb FLC 0.3 and PolyA inhibitor -4.0.
Screening COc1ccc(/C=N/Nc2nc(NCc3ccco3)nc(Nc3ccc(OC)cc3)n2)cc1 returned NLRP3 yeast inh 15.0, L major viab 77.2*, T cruzi inh -8.6, NALP1 yeast inh 21.1, Calb FLC 48.2 and PolyA inhibitor 2.8.
`CN1CCN(CC(=O)Nc2nc(-c3ccccc3)cs2)CC1` gave NLRP3 yeast inh 4.9, L major viab 5.0, T cruzi inh -4.4, NALP1 yeast inh 9.7, Calb FLC 4.7 and PolyA inhibitor 5.4.
`CCCN(CCC)c1nc(C#N)nc(N(CCC)CCC)n1` gave NLRP3 yeast inh 9.4, L major viab 7.5, T cruzi inh -8.0, NALP1 yeast inh 0.6, Calb FLC 6.9 and PolyA inhibitor -1.9.
`COC(=O)c1sc2nc(-c3ccccc3)nc(N3CCN(C)CC3)c2c1C` gave L major viab 54.9*, T cruzi inh 32.9, NALP1 yeast inh 12.8, Calb FLC 1.0 and PolyA inhibitor 6.0.
`Cc1nn2c(N3CCN(C(=O)c4ccco4)CC3)cc(C(C)(C)C)nc2c1-c1ccccc1` gave NLRP3 yeast inh 26.0, L major viab 57.0*, T cruzi inh 41.3, NALP1 yeast inh -0.1, Calb FLC 1.6 and PolyA inhibitor -1.4.
Cc1ccc(OCCn2cnc3cc([N+](=O)[O-])ccc3c2=O)cc1 was read as NLRP3 yeast inh 22.5, L major viab 22.6, T cruzi inh 71.7*, NALP1 yeast inh 7.5, Calb FLC -4.0 and PolyA inhibitor 6.8.
`COc1ccc(C2=C(Nc3ccc(F)cc3)c3ccccc3C2=O)cc1` gave NLRP3 yeast inh 21.0, L major viab -1.1, NALP1 yeast inh -1.6, Calb FLC 2.5 and PolyA inhibitor -9.7.
Screening CN1CCN(CCCNC(=O)c2ccc(/C=C3/Sc4ccccc4N(Cc4cccc(Cl)c4)C3=O)cc2)CC1 returned L major viab 99.9*, T cruzi inh 57.7*, NALP1 yeast inh 7.3, Calb FLC 19.6 and PolyA inhibitor -14.0.
CCn1cc(C(=O)OCC(=O)c2cc(C)n(-c3ccccc3F)c2C)c(=O)c2ccc(C)nc21 was read as NLRP3 yeast inh -7.4, L major viab 52.9*, T cruzi inh 28.9, NALP1 yeast inh 33.7, Calb FLC 14.9 and PolyA inhibitor -17.3.
Screening Cc1cc(C)c2oc(C(=O)N3CCN(C)CC3)cc(=O)c2c1 returned NLRP3 yeast inh -2.9, T cruzi inh 2.3, NALP1 yeast inh 31.5, Calb FLC -7.2 and PolyA inhibitor 13.1.
`Cc1cc(C)n(-c2ccc(C(=O)N3CCN(S(=O)(=O)c4ccc(Cl)cc4)CC3)cc2)n1` gave NLRP3 yeast inh 22.8.
`CCc1cccc2c(C(=O)CCl)c[nH]c12` gave NLRP3 yeast inh -20.3, L major viab 57.6*, T cruzi inh 2.6 and NALP1 yeast inh 25.7.
For Cc1ccc2c(c1)Oc1ccc(NC(=O)CCl)cc1C(=O)N2 the results were NLRP3 yeast inh -26.3, L major viab 98.5*, T cruzi inh 30.8, NALP1 yeast inh 12.4, Calb FLC 38.0 and PolyA inhibitor -4.3.
